Laboratory results taken from paper PMC6207247 (Clinical Pharmacology : Advances and Applications, 2018).
Entries after “also recorded” stand apart in the source; their conditions may differ.

Legend:
thrombin generation = assay: Ex vivo thrombin generation; type: in vivo, human; conditions: after apixaban administration, greatest change
How it was run: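 For thrombin generation, the same dosing design applied, with platelet-poor plasma (double centrifugation, 2,500 g, 4°C) sampled 3, 6, 12 and 24 h postdose. Thrombin over time came from cleavage of a slow-reacting fluorogenic substrate against a paired calibration sample. Lag time, time to peak, peak thrombin and endogenous thrombin potential were derived from the curve and summarised as % change from baseline by group, dose and time.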

clotting time (INR) = assay: International normalized ratio; type: in vivo, human; conditions: 50 mg dose, Japanese and Caucasian
[1] = Single-dose pharmacokinetics of apixaban in plasma and urine; type: in vivo, human; conditions: for dose proportionality of exposure: Japanese and Caucasian; for CL renal / half-life: male, human, oral; for CL renal: plasma and urine, renal clearance; for half-life: plasma
[2] = system: clotting times and thrombin generation; assay: Time course of pharmacodynamic measures; type: in vivo, human
clotting time (mPT) = assay: Modified prothrombin time; type: in vivo, human; conditions: 50 mg single dose, Japanese and Caucasian
[3] = Safety and tolerability assessment; type: in vivo, human; conditions: for bleeding time: same subject
How it was run: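 Subjects stayed in clinic ≥72 h per period and avoided alcohol, grapefruit, caffeine and fecal-occult-interfering foods up to Day 4. Safety was assessed by adverse-event review (MedDRA v8.1, by organ class, ethnic group and dose), vital signs, ECGs, physical exams, serum chemistry, liver function, blood counts, urinalysis, fecal occult blood and template-device bleeding time.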

clotting time (aPTT) = assay: Activated partial thromboplastin time; type: in vivo, human; conditions: 50 mg dose
[4] = patients with atrial fibrillation, population PK; cited from earlier work

COc1ccc(-n2nc(C(N)=O)c3c2C(=O)N(c2ccc(N4CCCCC4=O)cc2)CC3)cc1 [apixaban, 1-(4-methoxyphenyl)-7-oxo-6-(4-(2-oxopiperidin-1-yl)phenyl)-4,5,6,7-tetrahydro-1H-pyrazolo[3,4-c]pyridine-3-carboxamide]
ETP, decrease from baseline (thrombin generation): 49%
LAG, increase from baseline (up to) (thrombin generation): approximately 178%
PEAK, decrease from baseline (thrombin generation): 86%
TTP, increase from baseline (up to) (thrombin generation): ~142%
INR, increase from baseline (clotting time (INR)): 50%–64%
AUC values lower in Japanese than in Caucasian subjects ([1]; 50 mg dose): 20%–22%
dose proportionality of exposure ([1]; 2.5–10 mg dose range): increased the dose proportionally up to 10 mg; also recorded: increased in proportion to dose
point estimates and 95% CIs for dose proportionality parameter b ([1]; Cmax and AUC, both Japanese and Caucasian subjects, 2.5–50 mg): < 1
dose proportionality of exposure ([1]; across the 2.5–50 mg dose range): less than proportional to dose
CL renal ([1]; Caucasian subjects, across doses): 13.3 mL/min
CL renal ([1]; Japanese subjects, across doses): 18.3 mL/min
half-life ([1]; mean T1/2 values across doses, Caucasian subjects, 2.5–50 mg): 8.9 to 16.1 h
half-life ([1]; mean T1/2 values across doses, Japanese subjects, 2.5–50 mg): 6.1 to 8.5 h
half-life ([1]; mean half-life, Caucasian subjects, across doses): ~13 h
half-life ([1]; mean half-life, Japanese subjects, across doses): ~8 h
duration of pharmacodynamic effects ([2]; 25 and 50 mg dose panels): > 24 h
time for which changes in TG parameters and mPT were evident ([2]; after apixaban administration): ≥ 12 h
time until changes in pharmacodynamic measures were evident ([2]; after apixaban administration, Japanese and Caucasian): ≤ 30 min
time to nearing baseline values of pharmacodynamic measures ([2]; doses ≤10 mg): 12 to 24 h
time of peak values of pharmacodynamic measures ([2]; postdose): approximately 3 h
mPT, mean maximum increase from baseline (clotting time (mPT)): 226%–229%
headache, number of subjects ([3]; Caucasian subjects who received apixaban): five
subjects reporting AEs ([3]; Caucasian subjects who received apixaban (11)): 91.7%
subjects reporting AEs ([3]; Japanese subjects who received apixaban (five)): 41.7%
intensity of reported AEs ([3]; all reported AEs): mild or moderate
safety and tolerability ([3]; ascending single oral doses 2.5–50 mg, Japanese and Caucasian healthy subjects): safe and well tolerated
changes in vital signs or ECGs ([3]; either group): no clinically relevant changes
bleeding time ([3]; 3.5 h after the 50 mg dose): 30 min
bleeding time ([3]; by 12 h after the 50 mg dose): 9 min
total number of AEs reported ([3]; subjects who received apixaban (12 Japanese, 12 Caucasian)): 32
serious AEs or discontinuations due to AEs ([3]; whole study): no serious AEs or discontinuations due to AEs
aPTT, mean maximum increase from baseline (clotting time (aPTT)): ~ 25%
apixaban clearance lower in Japanese patients compared to the overall population [4]: 15%
higher exposure corresponding to the lower clearance in Japanese patients [4]: 18%
